“And” between values parts separate entries of the source, which are not always exact repeats. Equal values may be shown once. Read-outs that look alike come from different tables or passages of the source.
Experiments:
[1] = cited from earlier work
[2] = assay type: in vivo, human; details: for AUC0‐inf, LS Mean / Cmax, LS Mean: ANOVA, exponentiated LSM
[3] = tested on: BTK; details: cited from earlier work
[4] = tested on: human plasma; assay: Plasma protein binding in study 2 subjects; assay type: in vitro ADME
Outline: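 Severe hepatic impairment and matched control subjects received a single oral 50-mg dose of the test compound after an overnight fast. Blood (4 mL) was drawn on day 1 at 0.863, 1.75 and 6.5 h post-dose. Binding of parent and active metabolite in the plasma was assessed by ultracentrifugation to estimate the unbound fraction.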

[5] = Urinary excretion and renal clearance after a single 50-mg dose; assay type: in vivo, human; details: for mean renal clearance: ACP-5862
Outline: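 In study 2, a single oral 50-mg capsule was taken with ≈240 mL water after an overnight fast. Urine was collected predose, 0–4 h and 4–24 h post-dose and pooled per interval for each subject. Analytes were quantified by validated LC-MS/MS with deuterated internal standards over a nominal urine range of 5 to 5000 ng/mL.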

[6] = human, plasma; cited from earlier work
[7] = tested on: human plasma; assay: In vitro protein binding in human plasma; assay type: in vitro ADME; details: human plasma
[8] = ACP-5862/acalabrutinib, study 2, Control (n = 8), arithmetic mean (SD)
[9] = ACP-5862/acalabrutinib, study 2, Severe (n = 8), arithmetic mean (SD)
[10] = ACP-5862, severe hepatic impairment vs control subjects
[11] = plasma ACP-5862, Severe vs normal hepatic function (reference)
[12] = subjects with severe hepatic impairment

Question: For C=CC(=O)N1CCC[C@@H](n2nc(-c3ccc(Oc4ccccc4)cc3)c3c(N)ncnc32)C1 [ibrutinib], which “mean AUC, fold higher compared with healthy controls” value (“mean AUC, fold higher” below) ([1]; mild hepatic impairment) is on record?
Answer: The value was 2.7 fold.

Question: What about the “mean AUC, fold higher” value ([1]; moderate hepatic impairment) of the same compound?
Answer: Its value is 8.0 fold.

Question: And the “mean AUC, fold higher” value ([1]; severe hepatic impairment)?
Answer: Its value is 9.5 fold.

Question: With CC#CC(=O)NCCCC(=O)c1nc(-c2ccc(C(=O)Nc3ccccn3)cc2)c2c(N)nccn12 [ACP‐5862] as the compound, how does the “MR:AUC0‐inf (metabolite‐to‐parent ratio)” value [2, 8] read?
Answer: Its value is 3.59 and 3.6 ± 0.9.

Question: And the “MR:AUC0‐last (metabolite‐to‐parent ratio)” value [2, 8]?
Answer: Its value is 3.1 ± 0.7.

Question: And the “MR:Cmax (metabolite‐to‐parent ratio)” value [2, 8]?
Answer: Its value is 1.15 and 1.1 ± 0.4.

Question: What about the “MR:AUC0‐last (metabolite‐to‐parent ratio)” value [2, 9] of the same compound?
Answer: Its value is 0.6 ± 0.4.

Question: And the “MR:Cmax (metabolite‐to‐parent ratio)” value [2, 9]?
Answer: The value was 0.247 and 0.2 ± 0.1.

Question: And the “geometric mean ratio for AUC” value [2, 10]?
Answer: The value was 0.9.

Question: What about the “geometric mean ratio for Cmax” value [2, 10] of the same compound?
Answer: Its value is 1.01.

Question: What about the “AUC0‐inf, LS Mean” value ([2]; plasma ACP-5862, Control, n 8) of the same compound?
Answer: Its value is 817.0 ng·h/mL.

Question: What about the “Cmax, LS Mean” value ([2]; plasma ACP-5862, Control, n 8) of the same compound?
Answer: The value was 166.5 ng/mL.

Question: And the “AUC0‐inf, LS Mean” value ([2]; plasma ACP-5862, Severe, n 6)?
Answer: Its value is 782.2 ng·h/mL.

Question: And the “Cmax, LS Mean” value ([2]; plasma ACP-5862, Severe, n 8)?
Answer: Its value is 168.7 ng/mL.

Question: What about the “AUC0‐inf GMR: Test/Reference” value [2, 11] of the same compound?
Answer: The value was 95.7%.

Question: What about the “Cmax GMR: Test/Reference” value [2, 11] of the same compound?
Answer: The value was 101.4%.

Question: What about the “potency for BTK inactivation relative to parent acalabrutinib” value [3] of the same compound?
Answer: The value was “≈ 50%”.

Question: And the mean protein binding ([4]; healthy matched controls)?
Answer: Its mean protein binding is “≈ 98%”.

Question: What about the mean protein binding [4, 12] of the same compound?
Answer: The mean protein binding was “≈ 94%”.

Question: And the mean renal clearance ([5]; matched control subjects with normal hepatic function)?
Answer: Its mean renal clearance is 605.3 mL/h.

Question: And the mean renal clearance [5, 12]?
Answer: Its mean renal clearance is 692.6 mL/h.

Question: What about the “amount of the metabolite excreted in urine” value ([5]; ACP-5862 after 50-mg acalabrutinib, subjects with severe hepatic impairment) of the same compound?
Answer: The value was “≈ 0.415 mg”.

Question: What about the “share of total acalabrutinib‐related material in plasma” value [6] of the same compound?
Answer: The value was greater than 10%.

Question: What about the “in vitro protein binding” value ([7]; plasma concentration 1 μM (0.482 μg/mL)) of the same compound?
Answer: Its value is 98.7%.

Question: And the “in vitro protein binding” value ([7]; plasma concentration 10 μM (4.82 μg/mL))?
Answer: Its value is 98.6%.
